Series [1] deals with HepG2. As to the kind of experiment: Cytotoxicity against human HepG2 cells.
Series [2] deals with T1, Sodium channel protein type 5 subunit alpha (Homo sapiens, UniProt Q14524). As to the kind of experiment: Inhibition of human Nav1.5 expressed in CHO cells under inactivated state by automated patch clamp electrophysiology analysis. The series is classed as cell-based. (In patch-clamp work, channel activity is measured electrically.)
Series [3] deals with T2, Sodium channel protein type 9 subunit alpha (Homo sapiens, UniProt Q15858). As to the kind of experiment: Inhibition of human Nav1.7 expressed in CHO cells under resting state by automated patch clamp electrophysiology analysis. The series is classed as cell-based.
The target of series [4] is T1, Sodium channel protein type 5 subunit alpha. As to the kind of experiment: Inhibition of human Nav1.5 expressed in Xenopus laevis oocytes at closed state at 1 uM by two electrode voltage-clamp assay. The note with it: oocyte. The format is cell-based. In a few lines:
(§1)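 TEVC on Nav channels expressed in Xenopus laevis oocytes. Each oocyte was injected with 50 nL cRNA at 1 ng/nL and recorded 1–4 days later at 18–22 °C. Bath (mM): NaCl 96, KCl 2, CaCl2 1.8, MgCl2 2, HEPES 5, pH 7.4. Electrodes held 3 M KCl at 0.8–1.5 MΩ. Compound tested at 1 μM. Mean ± SD, n ≥ 5.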

Series [5] concerns the target T2, Sodium channel protein type 9 subunit alpha. As to the kind of experiment: Inhibition of human Nav1.7 expressed in CHO cells under inactivated state by automated patch clamp electrophysiology analysis. The format is cell-based.
Series [6] has as its target T1, Sodium channel protein type 5 subunit alpha. As to the kind of experiment: Inhibition of human Nav1.5 expressed in CHO cells by automated patch clamp electrophysiology analysis.
Series [7] has the same target. As to the kind of experiment: Inhibition of human Nav1.5 expressed in CHO cells under resting state by automated patch clamp electrophysiology analysis. The series is classed as cell-based.
For series [8] the target is unchanged. As to the kind of experiment: Inhibition of human Nav1.5 expressed in CHO cells under tonic pulse 1 by automated patch clamp electrophysiology analysis. The series is classed as cell-based.
For series [9], the target named is T3, Sodium channel protein type 3 subunit alpha (Homo sapiens, UniProt Q9NY46). As to the kind of experiment: Inhibition of human Nav1.3 expressed in CHO cells under inactivated state by automated patch clamp electrophysiology analysis. The series is classed as cell-based.
Series [10] addresses Sodium channel protein type 2 subunit alpha (Rattus norvegicus) (UniProt P04775). As to the kind of experiment: Inhibition of rat Nav1.2 expressed in Xenopus laevis oocytes at closed state at 1 uM by two electrode voltage-clamp assay. The series is classed as cell-based. To be noted: Oocyte. The essentials: as §1
For orientation: Two-electrode voltage clamp holds a large cell at a set potential and records current.

Series [11] addresses T2, Sodium channel protein type 9 subunit alpha. As to the kind of experiment: Inhibition of human Nav1.7 expressed in Xenopus laevis oocytes at closed state at 1 uM by two electrode voltage-clamp assay. The format is cell-based. To be noted: Oocyte. In a few lines: as §1
Series [12] deals with T3, Sodium channel protein type 3 subunit alpha. As to the kind of experiment: Inhibition of human Nav1.3 expressed in CHO cells under resting state by automated patch clamp electrophysiology analysis. The series is classed as cell-based.
In series [13] the target is Sodium channel protein type 3 subunit alpha (Rattus norvegicus) (UniProt P08104). As to the kind of experiment: Inhibition of rat Nav1.3 expressed in Xenopus laevis oocytes at 1 uM under resting state by two electrode voltage-clamp assay relative to control. The series is classed as cell-based. The note with it: Oocyte. In a few lines: as §1
Series [14] deals with Sodium channel protein type 4 subunit alpha (Rattus norvegicus) (UniProt P15390). As to the kind of experiment: Inhibition of rat Nav1.4 expressed in Xenopus laevis oocytes at closed state at 1 uM by two electrode voltage-clamp assay. The format is cell-based. The note with it: Oocyte. In a few lines:
as §1

Series [15] deals with Sodium channel protein type 1 subunit alpha (Homo sapiens) (UniProt P35498). As to the kind of experiment: Inhibition of human Nav1.1 expressed in Xenopus laevis oocytes at closed state at 1 uM by two electrode voltage-clamp assay. The format is cell-based. To be noted: Oocyte. The essentials: as §1
Series [16] has as its target Sodium channel protein type 10 subunit alpha (Homo sapiens) (UniProt Q9Y5Y9). As to the kind of experiment: Inhibition of human Nav1.8 expressed in Xenopus laevis oocytes at closed state at 1 uM by two electrode voltage-clamp assay. The series is classed as cell-based. The note with it: Oocyte. In a few lines: as §1
The target in series [17] is Sodium channel protein type 3 subunit alpha (Rattus norvegicus) (UniProt P08104). As to the kind of experiment: Inhibition of rat Nav1.3 expressed in Xenopus laevis oocytes at 1 uM under inactivated state by two electrode voltage-clamp assay relative to control. The series is classed as cell-based. To be noted: Oocyte. In a few lines: as §1
Series [18] addresses Sodium channel protein type 8 subunit alpha (Mus musculus) (UniProt Q9WTU3). As to the kind of experiment: Inhibition of mouse Nav1.6 expressed in Xenopus laevis oocytes at closed state at 1 uM by two electrode voltage-clamp assay. The series is classed as cell-based. The note with it: Oocyte. In a few lines:
as §1

The values that follow come from ChEMBL document CHEMBL5620393, “New aryl and acylsulfonamides as state-dependent inhibitors of Nav1.3 voltage-gated sodium channel” (Eur J Med Chem, 2023).

pIC50: −log10 of the molar value. Calls of active or inactive are those of the source. The calls are words filed in the database; no cut-off is given here.

Chain of Sodium channel protein type 10 subunit alpha (Homo sapiens) (Q9Y5Y9 whole entry, looked up): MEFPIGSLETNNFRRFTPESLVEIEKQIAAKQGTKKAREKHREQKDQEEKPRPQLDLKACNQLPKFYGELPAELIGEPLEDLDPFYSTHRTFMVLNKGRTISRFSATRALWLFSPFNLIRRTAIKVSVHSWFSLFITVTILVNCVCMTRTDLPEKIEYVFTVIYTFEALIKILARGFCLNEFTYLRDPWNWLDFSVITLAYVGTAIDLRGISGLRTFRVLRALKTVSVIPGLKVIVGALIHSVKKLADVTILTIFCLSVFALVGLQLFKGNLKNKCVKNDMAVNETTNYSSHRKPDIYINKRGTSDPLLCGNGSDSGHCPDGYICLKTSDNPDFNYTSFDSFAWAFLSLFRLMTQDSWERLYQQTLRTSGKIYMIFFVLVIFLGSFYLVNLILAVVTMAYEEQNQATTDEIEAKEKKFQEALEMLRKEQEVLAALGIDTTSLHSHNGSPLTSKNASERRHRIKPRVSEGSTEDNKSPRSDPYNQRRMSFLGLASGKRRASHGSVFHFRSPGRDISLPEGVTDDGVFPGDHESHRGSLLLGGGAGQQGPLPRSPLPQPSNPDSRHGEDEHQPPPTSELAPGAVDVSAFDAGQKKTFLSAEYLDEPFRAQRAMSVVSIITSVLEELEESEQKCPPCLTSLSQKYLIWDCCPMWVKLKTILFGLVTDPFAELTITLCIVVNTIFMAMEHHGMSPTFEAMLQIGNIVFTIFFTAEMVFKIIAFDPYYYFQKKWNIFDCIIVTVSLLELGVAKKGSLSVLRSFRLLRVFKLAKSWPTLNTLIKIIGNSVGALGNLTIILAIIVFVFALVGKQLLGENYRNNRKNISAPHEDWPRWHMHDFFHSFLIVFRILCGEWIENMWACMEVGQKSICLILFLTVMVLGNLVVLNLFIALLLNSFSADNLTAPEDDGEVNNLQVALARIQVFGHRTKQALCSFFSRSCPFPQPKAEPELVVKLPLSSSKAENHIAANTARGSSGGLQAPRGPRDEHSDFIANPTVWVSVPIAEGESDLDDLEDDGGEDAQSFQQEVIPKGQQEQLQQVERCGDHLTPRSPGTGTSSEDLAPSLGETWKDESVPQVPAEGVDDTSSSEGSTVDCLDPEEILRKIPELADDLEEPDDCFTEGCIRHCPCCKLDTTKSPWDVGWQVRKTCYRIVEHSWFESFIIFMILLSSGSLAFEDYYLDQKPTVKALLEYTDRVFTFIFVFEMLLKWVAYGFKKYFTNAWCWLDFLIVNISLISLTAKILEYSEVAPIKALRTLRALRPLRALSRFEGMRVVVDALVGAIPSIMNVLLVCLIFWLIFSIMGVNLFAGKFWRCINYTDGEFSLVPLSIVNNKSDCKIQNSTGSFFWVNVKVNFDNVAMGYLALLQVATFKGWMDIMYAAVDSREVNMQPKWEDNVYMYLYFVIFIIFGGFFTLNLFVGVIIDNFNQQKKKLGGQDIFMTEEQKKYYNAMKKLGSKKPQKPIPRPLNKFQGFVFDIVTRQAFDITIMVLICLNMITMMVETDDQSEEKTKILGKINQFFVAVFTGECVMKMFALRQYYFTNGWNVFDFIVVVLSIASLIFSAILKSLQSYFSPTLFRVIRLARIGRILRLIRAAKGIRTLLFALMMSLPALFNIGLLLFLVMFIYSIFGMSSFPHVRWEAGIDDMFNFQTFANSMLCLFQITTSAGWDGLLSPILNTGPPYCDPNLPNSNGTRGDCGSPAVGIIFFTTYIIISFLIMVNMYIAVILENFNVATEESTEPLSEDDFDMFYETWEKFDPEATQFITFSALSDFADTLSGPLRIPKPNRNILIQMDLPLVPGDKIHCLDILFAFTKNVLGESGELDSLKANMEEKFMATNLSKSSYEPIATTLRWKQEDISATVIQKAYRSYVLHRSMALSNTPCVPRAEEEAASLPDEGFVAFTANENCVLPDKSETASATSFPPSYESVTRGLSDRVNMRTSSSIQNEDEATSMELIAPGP
Chain of Sodium channel protein type 3 subunit alpha (Rattus norvegicus) (P08104 whole entry): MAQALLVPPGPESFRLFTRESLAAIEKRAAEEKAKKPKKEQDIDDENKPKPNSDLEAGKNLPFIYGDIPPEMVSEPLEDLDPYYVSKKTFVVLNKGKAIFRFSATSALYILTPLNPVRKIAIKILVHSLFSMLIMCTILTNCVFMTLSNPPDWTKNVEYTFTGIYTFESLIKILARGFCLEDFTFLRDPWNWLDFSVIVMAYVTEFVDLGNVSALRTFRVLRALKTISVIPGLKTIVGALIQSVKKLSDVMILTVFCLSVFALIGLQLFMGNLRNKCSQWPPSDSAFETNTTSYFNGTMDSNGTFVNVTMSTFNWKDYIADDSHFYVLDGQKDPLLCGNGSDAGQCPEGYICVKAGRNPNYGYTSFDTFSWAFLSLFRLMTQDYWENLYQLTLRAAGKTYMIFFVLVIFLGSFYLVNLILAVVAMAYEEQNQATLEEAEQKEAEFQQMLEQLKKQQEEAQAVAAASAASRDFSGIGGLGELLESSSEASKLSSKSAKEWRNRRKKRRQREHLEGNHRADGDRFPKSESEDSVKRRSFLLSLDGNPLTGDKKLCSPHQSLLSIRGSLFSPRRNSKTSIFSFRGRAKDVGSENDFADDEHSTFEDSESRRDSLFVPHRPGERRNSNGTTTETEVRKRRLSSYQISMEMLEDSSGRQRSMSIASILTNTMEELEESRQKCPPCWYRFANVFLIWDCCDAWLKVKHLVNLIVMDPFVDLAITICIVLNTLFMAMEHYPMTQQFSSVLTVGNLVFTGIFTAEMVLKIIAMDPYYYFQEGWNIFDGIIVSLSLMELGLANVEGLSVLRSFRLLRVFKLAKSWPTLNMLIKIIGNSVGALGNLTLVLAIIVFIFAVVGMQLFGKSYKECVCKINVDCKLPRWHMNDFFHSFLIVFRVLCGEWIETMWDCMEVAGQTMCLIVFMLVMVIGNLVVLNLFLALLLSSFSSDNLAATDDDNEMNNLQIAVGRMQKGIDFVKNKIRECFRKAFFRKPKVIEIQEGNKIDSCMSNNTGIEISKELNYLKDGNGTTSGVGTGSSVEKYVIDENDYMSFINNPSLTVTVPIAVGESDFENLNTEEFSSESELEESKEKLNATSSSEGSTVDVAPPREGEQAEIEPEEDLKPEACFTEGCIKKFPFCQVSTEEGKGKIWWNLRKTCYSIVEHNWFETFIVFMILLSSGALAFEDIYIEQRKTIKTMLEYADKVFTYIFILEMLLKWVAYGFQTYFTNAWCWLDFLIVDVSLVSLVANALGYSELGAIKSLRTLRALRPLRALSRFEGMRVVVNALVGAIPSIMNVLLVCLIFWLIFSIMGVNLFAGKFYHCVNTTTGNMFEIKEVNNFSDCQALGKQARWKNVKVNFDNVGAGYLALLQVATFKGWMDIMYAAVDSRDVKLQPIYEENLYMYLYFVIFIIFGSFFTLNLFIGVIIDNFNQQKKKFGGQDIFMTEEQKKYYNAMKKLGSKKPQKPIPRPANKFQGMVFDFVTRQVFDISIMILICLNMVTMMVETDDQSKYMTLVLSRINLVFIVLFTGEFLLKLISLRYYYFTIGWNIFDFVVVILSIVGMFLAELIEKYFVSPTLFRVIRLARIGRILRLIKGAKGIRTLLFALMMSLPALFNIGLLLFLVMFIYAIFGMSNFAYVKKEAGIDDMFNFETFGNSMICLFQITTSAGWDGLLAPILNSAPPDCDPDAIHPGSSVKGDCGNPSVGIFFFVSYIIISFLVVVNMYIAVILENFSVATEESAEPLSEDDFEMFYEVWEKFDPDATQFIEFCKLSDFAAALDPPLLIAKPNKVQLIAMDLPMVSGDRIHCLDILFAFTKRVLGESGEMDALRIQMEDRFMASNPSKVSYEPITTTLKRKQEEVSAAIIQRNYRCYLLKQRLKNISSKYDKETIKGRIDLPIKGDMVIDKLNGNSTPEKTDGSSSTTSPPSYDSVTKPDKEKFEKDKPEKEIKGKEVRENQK

As for `COc1cc([C@@H]2c3cc4c(cc3[C@@H](O[C@@H]3O[C@@H]5CO[C@@H](C)O[C@H]5[C@H](O)[C@H]3O)[C@H]3COC(=O)[C@H]23)OCO4)cc(OC)c1O` [ETOPOSIDE], in [1], the pIC50 (in general, −log10 of the IC50, conventionally taken in molar units) was 4.52.

Turning to `O=C(Nc1ccc(S(=O)(=O)Nc2nccs2)cc1)c1cc(Br)c(Br)n1Cc1ccccc1`, the pIC50 in series [2] is 5.46; in series [3], < 4.52; in series [5] it was 5.15; in [6], < 4.52; in series [7], < 4.52; in [8], < 4.52. Moreover, the “inhibition (INH)” value in [4] is recorded as “Not Active”.

For `CN(C)CCC=C1c2ccccc2CCc2ccccc21` [AMITRIPTYLINE], the pIC50 is 5.92 in series [2]; 5.00 in series [3]; 5.64 in series [5]; 5.16 in series [6]; 4.70 in series [7]; 4.96 in series [8].

For the compound `O=C(Nc1ccc(S(=O)(=O)Nc2nccs2)cc1)c1cccn1Cc1ccc(Cl)cc1`, the negative logarithm of the IC50 (pIC50) is 5.43 in [2]; < 4.52 in series [3]; 5.08 in series [5]; < 4.52 in [6]; < 4.52 in series [7]; < 4.52 in series [8]. Moreover, the “inhibition (INH)” value in [4] is “Not Active”.

Consider `O=C(Nc1ccc(S(=O)(=O)Nc2nccs2)cc1)C1CC1c1ccc(F)c(F)c1` (racemic), for which the pIC50 in series [2] is 5.52; in series [9] it was 7.70; in series [3], < 4.52; in series [12], 5.16; in series [5], 5.15; in [6], < 4.52. Besides, the pIC50 in series [7] and in series [8] was < 4.52 throughout. Also, the inhibition entry in series [10], in series [11], in [14], in series [15], in series [16] and in series [18] was “inactive” in each case. In addition, the “inhibition (INH)” value in series [4] is reported as “Not Active”. Moreover, the values for the inhibition in [13] and in [17] were < 9% and 63%, respectively.

For the compound `O=C(Nc1ccc(S(=O)(=O)Nc2nccs2)cc1)c1cc(Br)c(Br)n1-c1ccccc1`, the pIC50 in [2] is 5.47; in series [3], < 4.52; in series [5], 5.03; in [6], < 4.52; in series [7], < 4.52; in series [8], < 4.52. In addition, the “inhibition (INH)” value in [4] is on record as “Not Active”.

Consider `O=C(Nc1nccs1)c1ccc(NC(=O)[C@@H]2C[C@H]2c2ccccc2)cc1`, for which the pIC50 in series [2], in series [3], in series [5], in [6], in [7] and in [8] was < 4.52 in each case.

For the compound `CC(Oc1ccc(Cl)cc1)C(=O)Nc1ccc(S(=O)(=O)Nc2nccs2)cc1` (stereo not given), the pIC50 in series [9] was 6.49; in [12] it was < 4.52; in series [6] it was < 4.52; in series [8], < 4.52. The inhibition result in series [10], in series [11], in series [14], in series [15], in series [16] and in series [18] was “inactive” in each case. In [4], the “inhibition (INH)” value is “Not Active”. Besides, in series [17], the inhibition (in general, the share of the control response that was lost under treatment) was 21%.

In the case of `O=C(Nc1ccc(S(=O)(=O)Nc2nccs2)cc1)C1Cc2cc(Cl)ccc2O1` (stereo not given), the pIC50 in series [9] is 6.62; in [12] it was < 4.52; in [6], < 4.52; in series [8], < 4.52. Also, the inhibition result in [10], in series [11], in [14], in series [15], in [16] and in [18] was “inactive” in each case. The “inhibition (INH)” value in [4] was “Not Active”. Further, the inhibition in series [17] stood at 21%.
